Measurements from ChEMBL document CHEMBL2311295 (J Med Chem, 2013).

Columns and labels:
HCT-116 = assay: Cytotoxicity against human HCT116 cells after 72 hrs by phosphatase assay; type: functional, cell-based; conditions: HCT-116, 72 h
Summary of the method: (§1)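 Cells diluted to 30,000 cells/mL in DMEM with 10% FBS and seeded into 96-well plates (100 μL per well), then grown 24 h at 37 °C under 5% CO2. Test agents were made as 1 mM DMSO stocks with 10-fold serial dilutions and tested at six concentrations over 0–1,000 nM or 0–10,000 nM, in duplicate, for 72 h. Acid phosphatase read-out: substrate in 0.1 M NaOAc pH 5.5 with 0.1% Triton X-100, 15 min at 37 °C, stopped with NaOH, A405.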

HCT-116/VM46 = assay: Cytotoxicity against vinblastine-resistant human HCT116/VM46 cells after 72 hrs by phosphatase assay; type: functional, cell-based; conditions: HCT-116/VM46, 72 h
Summary of the method: as §1, with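 “A405. IC50 is the mean of 4–16 determinations.” for “A405.”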

Structure (SMILES)	IC50 (HCT-116)	IC50 (HCT-116/VM46)
CC[C@]1(NC(N)=O)C[C@H]2CN(CCc3c([nH]c4ccccc34)[C@@](C(=O)OC)(c3cc4c(cc3OC)N(C)[C@H]3[C@@](O)(C(=O)OC)[C@H](OC(C)=O)[C@]5(CC)C=CCN6CC[C@]43[C@@H]65)C2)C1	7.5 nM	4400 nM
CCN(CC)C(=O)N[C@@]1(CC)C[C@H]2CN(CCc3c([nH]c4ccccc34)[C@@](C(=O)OC)(c3cc4c(cc3OC)N(C)[C@H]3[C@@](O)(C(=O)OC)[C@H](OC(C)=O)[C@]5(CC)C=CCN6CC[C@]43[C@@H]65)C2)C1	6.7 nM	450 nM
CC[C@]1(N)C[C@H]2CN(CCc3c([nH]c4ccccc34)[C@@](C(=O)OC)(c3cc4c(cc3OC)N(C)[C@H]3[C@@](O)(C(=O)OC)[C@H](OC(C)=O)[C@]5(CC)C=CCN6CC[C@]43[C@@H]65)C2)C1	600 nM	> 10000 nM
CC[C@]1(N=C=S)C[C@H]2CN(CCc3c([nH]c4ccccc34)[C@@](C(=O)OC)(c3cc4c(cc3OC)N(C)[C@H]3[C@@](O)(C(=O)OC)[C@H](OC(C)=O)[C@]5(CC)C=CCN6CC[C@]43[C@@H]65)C2)C1	530 nM	–
CC[C@]12C=CCN3CC[C@@]4(c5cc([C@@]6(C(=O)OC)C[C@@H]7CN(CCc8c6[nH]c6ccccc86)C[C@@](CC)(N(C)C)C7)c(OC)cc5N(C)[C@H]4[C@@](O)(C(=O)OC)[C@@H]1OC(C)=O)[C@@H]32	980 nM	> 10000 nM
CC[C@]1(OC(=O)N(C)C)C[C@H]2CN(CCc3c([nH]c4ccccc34)[C@@](C(=O)OC)(c3cc4c(cc3OC)N(C)[C@H]3[C@@](O)(C(=O)OC)[C@H](OC(C)=O)[C@]5(CC)C=CCN6CC[C@]43[C@@H]65)C2)C1	4700 nM	9100 nM
CC[C@]1(NC(=O)Nc2ccc(OC)cc2)C[C@H]2CN(CCc3c([nH]c4ccccc34)[C@@](C(=O)OC)(c3cc4c(cc3OC)N(C)[C@H]3[C@@](O)(C(=O)OC)[C@H](OC(C)=O)[C@]5(CC)C=CCN6CC[C@]43[C@@H]65)C2)C1	2 nM	230 nM
CC[C@]1(NC(=O)Nc2ccccc2)C[C@H]2CN(CCc3c([nH]c4ccccc34)[C@@](C(=O)OC)(c3cc4c(cc3OC)N(C)[C@H]3[C@@](O)(C(=O)OC)[C@H](OC(C)=O)[C@]5(CC)C=CCN6CC[C@]43[C@@H]65)C2)C1	5.1 nM	390 nM
CC[C@]1(NC(=O)Nc2ccc(C)cc2)C[C@H]2CN(CCc3c([nH]c4ccccc34)[C@@](C(=O)OC)(c3cc4c(cc3OC)N(C)[C@H]3[C@@](O)(C(=O)OC)[C@H](OC(C)=O)[C@]5(CC)C=CCN6CC[C@]43[C@@H]65)C2)C1	4.8 nM	330 nM
CC[C@]1(NC)C[C@H]2CN(CCc3c([nH]c4ccccc34)[C@@](C(=O)OC)(c3cc4c(cc3OC)N(C)[C@H]3[C@@](O)(C(=O)OC)[C@H](OC(C)=O)[C@]5(CC)C=CCN6CC[C@]43[C@@H]65)C2)C1	60 nM	8500 nM
CC[C@]1(NC(=O)Oc2ccc([N+](=O)[O-])cc2)C[C@H]2CN(CCc3c([nH]c4ccccc34)[C@@](C(=O)OC)(c3cc4c(cc3OC)N(C)[C@H]3[C@@](O)(C(=O)OC)[C@H](OC(C)=O)[C@]5(CC)C=CCN6CC[C@]43[C@@H]65)C2)C1	55 nM	–
CC[C@]1(NC(C)=O)C[C@H]2CN(CCc3c([nH]c4ccccc34)[C@@](C(=O)OC)(c3cc4c(cc3OC)N(C)[C@H]3[C@@](O)(C(=O)OC)[C@H](OC(C)=O)[C@]5(CC)C=CCN6CC[C@]43[C@@H]65)C2)C1	90 nM	–
CC[C@]1(NC(=O)NCc2ccccc2)C[C@H]2CN(CCc3c([nH]c4ccccc34)[C@@](C(=O)OC)(c3cc4c(cc3OC)N(C)[C@H]3[C@@](O)(C(=O)OC)[C@H](OC(C)=O)[C@]5(CC)C=CCN6CC[C@]43[C@@H]65)C2)C1	7.3 nM	740 nM
CC[C@]1(NC(N)=S)C[C@H]2CN(CCc3c([nH]c4ccccc34)[C@@](C(=O)OC)(c3cc4c(cc3OC)N(C)[C@H]3[C@@](O)(C(=O)OC)[C@H](OC(C)=O)[C@]5(CC)C=CCN6CC[C@]43[C@@H]65)C2)C1	7.7 nM	2000 nM
CC[C@]1(N=[N+]=[N-])C[C@H]2CN(CCc3c([nH]c4ccccc34)[C@@](C(=O)OC)(c3cc4c(cc3OC)N(C)[C@H]3[C@@](O)(C(=O)OC)[C@H](OC(C)=O)[C@]5(CC)C=CCN6CC[C@]43[C@@H]65)C2)C1	690 nM	–
CC[C@]1(NC(=O)Nc2ccc(C(F)(F)F)cc2)C[C@H]2CN(CCc3c([nH]c4ccccc34)[C@@](C(=O)OC)(c3cc4c(cc3OC)N(C)[C@H]3[C@@](O)(C(=O)OC)[C@H](OC(C)=O)[C@]5(CC)C=CCN6CC[C@]43[C@@H]65)C2)C1	7.1 nM	610 nM

Structure (SMILES)	IC50 (HCT-116)	IC50 (HCT-116/VM46)
CCCCNC(=O)N[C@@]1(CC)C[C@H]2CN(CCc3c([nH]c4ccccc34)[C@@](C(=O)OC)(c3cc4c(cc3OC)N(C)[C@H]3[C@@](O)(C(=O)OC)[C@H](OC(C)=O)[C@]5(CC)C=CCN6CC[C@]43[C@@H]65)C2)C1	4.6 nM	270 nM
CC[C@]1(NC(=S)N(C)C)C[C@H]2CN(CCc3c([nH]c4ccccc34)[C@@](C(=O)OC)(c3cc4c(cc3OC)N(C)[C@H]3[C@@](O)(C(=O)OC)[C@H](OC(C)=O)[C@]5(CC)C=CCN6CC[C@]43[C@@H]65)C2)C1	8.7 nM	250 nM
CC[C@]1(NC(=O)N2CCOCC2)C[C@H]2CN(CCc3c([nH]c4ccccc34)[C@@](C(=O)OC)(c3cc4c(cc3OC)N(C)[C@H]3[C@@](O)(C(=O)OC)[C@H](OC(C)=O)[C@]5(CC)C=CCN6CC[C@]43[C@@H]65)C2)C1	4.5 nM	360 nM
CC[C@@H]1C[C@H]2CN(CCc3c([nH]c4ccccc34)[C@@](C(=O)OC)(c3cc4c(cc3OC)N(C)[C@H]3[C@@](O)(C(=O)OC)[C@H](OC(C)=O)[C@]5(CC)C=CCN6CC[C@]43[C@@H]65)C2)C1 [ROSEAMINE]	60 nM	–
CC[C@]1(NC(=S)Nc2ccccc2)C[C@H]2CN(CCc3c([nH]c4ccccc34)[C@@](C(=O)OC)(c3cc4c(cc3OC)N(C)[C@H]3[C@@](O)(C(=O)OC)[C@H](OC(C)=O)[C@]5(CC)C=CCN6CC[C@]43[C@@H]65)C2)C1	40 nM	650 nM
CC[C@]1(NC(=O)NC2CCCCC2)C[C@H]2CN(CCc3c([nH]c4ccccc34)[C@@](C(=O)OC)(c3cc4c(cc3OC)N(C)[C@H]3[C@@](O)(C(=O)OC)[C@H](OC(C)=O)[C@]5(CC)C=CCN6CC[C@]43[C@@H]65)C2)C1	5.4 nM	450 nM
CC[C@]1(SC#N)C[C@H]2CN(CCc3c([nH]c4ccccc34)[C@@](C(=O)OC)(c3cc4c(cc3OC)N(C)[C@H]3[C@@](O)(C(=O)OC)[C@H](OC(C)=O)[C@]5(CC)C=CCN6CC[C@]43[C@@H]65)C2)C1	550 nM	–
CC[C@]1(NC=O)C[C@H]2CN(CCc3c([nH]c4ccccc34)[C@@](C(=O)OC)(c3cc4c(cc3OC)N(C)[C@H]3[C@@](O)(C(=O)OC)[C@H](OC(C)=O)[C@]5(CC)C=CCN6CC[C@]43[C@@H]65)C2)C1	85 nM	–
CCNC(=O)N(C)[C@@]1(CC)C[C@H]2CN(CCc3c([nH]c4ccccc34)[C@@](C(=O)OC)(c3cc4c(cc3OC)N(C)[C@H]3[C@@](O)(C(=O)OC)[C@H](OC(C)=O)[C@]5(CC)C=CCN6CC[C@]43[C@@H]65)C2)C1	520 nM	8500 nM
CC[C@]1(NC(=O)NCc2ccccn2)C[C@H]2CN(CCc3c([nH]c4ccccc34)[C@@](C(=O)OC)(c3cc4c(cc3OC)N(C)[C@H]3[C@@](O)(C(=O)OC)[C@H](OC(C)=O)[C@]5(CC)C=CCN6CC[C@]43[C@@H]65)C2)C1	5.6 nM	670 nM
CC[C@]1(NC(=O)NC(C)(C)C)C[C@H]2CN(CCc3c([nH]c4ccccc34)[C@@](C(=O)OC)(c3cc4c(cc3OC)N(C)[C@H]3[C@@](O)(C(=O)OC)[C@H](OC(C)=O)[C@]5(CC)C=CCN6CC[C@]43[C@@H]65)C2)C1	20 nM	670 nM
CC[C@]1(NC(=S)NCCc2ccc(F)cc2)C[C@H]2CN(CCc3c([nH]c4ccccc34)[C@@](C(=O)OC)(c3cc4c(cc3OC)N(C)[C@H]3[C@@](O)(C(=O)OC)[C@H](OC(C)=O)[C@]5(CC)C=CCN6CC[C@]43[C@@H]65)C2)C1	60 nM	750 nM
CC[C@]1(NC(=O)NCCc2ccccc2)C[C@H]2CN(CCc3c([nH]c4ccccc34)[C@@](C(=O)OC)(c3cc4c(cc3OC)N(C)[C@H]3[C@@](O)(C(=O)OC)[C@H](OC(C)=O)[C@]5(CC)C=CCN6CC[C@]43[C@@H]65)C2)C1	6.3 nM	590 nM
CC[C@]1(NC(=O)OC)C[C@H]2CN(CCc3c([nH]c4ccccc34)[C@@](C(=O)OC)(c3cc4c(cc3OC)N(C)[C@H]3[C@@](O)(C(=O)OC)[C@H](OC(C)=O)[C@]5(CC)C=CCN6CC[C@]43[C@@H]65)C2)C1	75 nM	–
CC[C@]1(NC(=O)Nc2ccc(Cl)cc2)C[C@H]2CN(CCc3c([nH]c4ccccc34)[C@@](C(=O)OC)(c3cc4c(cc3OC)N(C)[C@H]3[C@@](O)(C(=O)OC)[C@H](OC(C)=O)[C@]5(CC)C=CCN6CC[C@]43[C@@H]65)C2)C1	6.7 nM	590 nM
